Laboratory results from PMC3654042 (Environmental toxicology, 2012).
Entries after “also recorded” stand apart in the source; their conditions may differ. Where two headings read alike, the source gives them in different places.

Assays:
[1] = target: T1, purified porcine liver PMPMEase (Sus scrofa, UniProt Q29550); assay: Inhibition of purified porcine liver PMPMEase; assay type: biochemical; conditions: for residual enzyme activity (suppressed to) / inhibition of PMPMEase: fragrance 1 mM, PMPMEase 5 µg, 1 mM RD-PNB, 1 h; for residual enzyme activity (suppressed to): % of uninhibited control
T1 sequence (Q29550 19-566): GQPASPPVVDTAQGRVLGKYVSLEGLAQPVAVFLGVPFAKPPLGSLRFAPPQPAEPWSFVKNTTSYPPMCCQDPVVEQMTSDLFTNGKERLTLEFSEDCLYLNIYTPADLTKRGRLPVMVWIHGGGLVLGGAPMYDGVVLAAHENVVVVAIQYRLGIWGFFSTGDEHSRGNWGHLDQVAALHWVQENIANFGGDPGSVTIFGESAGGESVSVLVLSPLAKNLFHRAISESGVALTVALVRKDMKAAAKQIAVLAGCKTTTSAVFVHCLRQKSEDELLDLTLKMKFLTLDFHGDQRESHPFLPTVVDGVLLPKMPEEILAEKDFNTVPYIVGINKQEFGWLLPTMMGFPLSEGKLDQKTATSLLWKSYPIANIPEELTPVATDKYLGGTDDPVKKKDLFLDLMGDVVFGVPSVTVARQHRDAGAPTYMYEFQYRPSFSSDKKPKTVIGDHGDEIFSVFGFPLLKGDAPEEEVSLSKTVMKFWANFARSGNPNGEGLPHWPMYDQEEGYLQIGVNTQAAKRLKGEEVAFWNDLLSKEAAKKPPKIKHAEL
Summary of the method: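 Single-concentration screen: test compound 1 mM in DMSO was incubated with 5 µg purified pig liver PMPMEase and 1 mM RD-PNB substrate for 1 h in 100 mM Tris–HCl, pH 7.4, at 37°C. Stopped with methanol, chilled on ice, and centrifuged at 5000 × g for 5 min. Residual activity was measured by reversed-phase HPLC of the supernatant, as % of uninhibited control, N = 3.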

[2] = system: human lung cancer A549 cells; assay: Apoptosis assay; assay type: cell-based; conditions: 0–10 µM, serum-free medium
Summary of the method: (§1)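 Treatment at 0–10 µM in serum-free medium at 37°C in 5% CO2/95% humidified air, one addition per well. Exposure is 24 h per methods and 48 h per figure legend. A549 were seeded at 2 × 10^5 per well and SH-SY5Y at 3 × 10^5 per well in 24-well plates. Stained in the dark with EB/AO 10 µg/mL for 15 min and viewed at 400× with 480/30 nm excitation. Green nuclei were scored live, condensed or fragmented orange chromatin apoptotic, and normal orange nuclei necrotic.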

[3] = system: human neuroblastoma SH-SY5Y cells; assay: Apoptosis assay; assay type: cell-based; conditions: 0–10 µM, serum-free medium
Summary of the method: as §1

[4] = system: human neuroblastoma SH-SY5Y cells; assay: Cell viability; assay type: cell-based; conditions: for cell degeneration: SH-SY5Y cells, 1–200 µM, 48 h
Summary of the method: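 SH-SY5Y neuroblastoma cells grown in DMEM/F12 with 10% heat-inactivated FBS and penicillin/streptomycin at 37°C, 5% CO2, trypsinized at 80–90% confluence, and plated in 96-well plates. Exposed in serum-free DMEM/F12 to test compound (1–200 µM, acetone vehicle, 1% final), re-dosed identically at 24 h, for 48 h. Resazurin (0.05%) added for 2 h in the dark at room temperature. Fluorescence read at ex 560/em 590 nm as % of untreated control, mean ± SEM, N = 4.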

[5] = system: human lung cancer A549 cells; assay: Cell viability; assay type: cell-based; conditions: for cell degeneration: A549 cells, 1–200 µM, 48 h
Summary of the method: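 A549 cells grown in DMEM/F12 with 10% heat-inactivated FBS and penicillin/streptomycin at 37°C, 5% CO2, trypsinized at 80–90% confluence, and seeded in 96-well plates. Treated with test compound (1–200 µM, acetone vehicle, 1% final) in serum-free RPMI 1640/F12, with the same dose re-added at 24 h, for 48 h. Resazurin (0.05%) added for 2 h in the dark at room temperature. Fluorescence read at ex 560/em 590 nm and expressed as % of untreated control, mean ± SEM, N = 4.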

[6] = purified porcine liver PMPMEase, RD-PNB substrate

## CCCCCCCCC1CCC(=O)O1 (stereo not drawn) [Dodecalactone, γ-dodecalactone]
[1]
  residual enzyme activity (suppressed to): less than 25%
[1]; [6]
  Ki: 12 µM

## CCCCC=O [Pentanal, pentanal]
[1]
  Ki: 173 µM
  inhibition of PMPMEase: 60%
  residual enzyme activity (suppressed to): less than 25%
[1]; IC50, purified porcine liver PMPMEase, value as worded in text
  IC50: > 1 mM

## CC1=C(C=O)C(C)(C)CCC1 [β-Cyclocitral, β-cyclocitral]
[1]
  residual enzyme activity (suppressed to): less than 25%
[1]; [6]
  Ki: 4 µM

## CC(=O)c1cc2c(cc1C)C(C)(C)C(C)CC2(C)C (stereo not drawn) [Tonalide]
[2]
  apoptosis (AO/EB staining, words): apoptosis was observed in a concentration-dependent manner; also recorded: induced apoptosis
[1]
  residual enzyme activity (suppressed to): less than 25%
[1]; [6]
  Ki: 14 µM
[3]
  apoptosis (AO/EB staining, words): apoptosis was observed in a concentration-dependent manner; also recorded: induced apoptosis
[4]
  cell degeneration: significant degeneration
[5]
  cell degeneration: significant degeneration
[5]; read-out: EC50 cell degeneration, lung cancer A549 cells, resazurin reduction
  EC50: 14 µM

## CC1COCc2cc3c(cc21)C(C)(C)C(C)C3(C)C (stereo not drawn) [Galaxolide]
[2]
  apoptosis (AO/EB staining, words): induced apoptosis
[1]
  Ki: 11 µM
  residual enzyme activity (suppressed to): less than 25%
[3]
  apoptosis (AO/EB staining, words): induced apoptosis
[4]; Homo sapiens, SH-SY5Y, read-out: EC50 cell degeneration
  EC50: 26 µM
[4]
  cell degeneration: significant degeneration
[5]
  cell degeneration: significant degeneration
[5]; Homo sapiens, A549, read-out: EC50 cell degeneration
  EC50: 58 µM

## CCCCC1CCCCC(=O)O1 (stereo not drawn) [ε-decalactone]
[1]
  inhibition of PMPMEase: 30%
  residual enzyme activity (suppressed to): less than 25%

## O=C1CCCCCCCCCCCCCCO1 [ω-Pentadecalactone, ω-pentadecalactone]
[1]
  residual enzyme activity (suppressed to): less than 25%
[1]; [6]
  Ki: 46 µM
